From ChEMBL document CHEMBL3734675, “Synthesis, antimycobacterial and antibacterial activity of fluoroquinolone derivatives containing an 3-alkoxyimino-4-(cyclopropylanimo)methylpyrrolidine moiety” (2015)
Values after ≈ are worked out from the molar mass of the structure shown.

Tests used:
Assay type in all cases: functional
Staphylococcus aureus [1] = assay: Antibacterial activity against methicillin-resistant Staphylococcus aureus 14-5 after 18 to 24 hrs by two-fold serial dilution method
Method in brief: (§1)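 Agar media, standard twofold serial dilution. MIC is the lowest concentration giving complete inhibition of bacterial growth after incubation at 35 °C for 18–24 h. Ciprofloxacin and levofloxacin were run as comparators.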

[2] = system: Staphylococcus epidermidis; assay: Antibacterial activity against methicillin-resistant Staphylococcus epidermidis 14-21 after 18 to 24 hrs by two-fold serial dilution method; method in brief: as §1
Staphylococcus aureus [3] = assay: Antibacterial activity against methicillin-sensitive Staphylococcus aureus 14-3 after 18 to 24 hrs by two-fold serial dilution method
Method in brief: (§2)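 Twofold serial dilution in agar media against Gram-positive and Gram-negative strains. Plates incubated at 35 °C for 18–24 h. MIC read as the lowest compound concentration giving complete inhibition of bacterial growth.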

Escherichia coli [4] = assay: Antibacterial activity against Escherichia coli 14-2 after 18 to 24 hrs by two-fold serial dilution method; method in brief: as §2
Klebsiella pneumoniae [5] = assay: Antibacterial activity against Klebsiella pneumoniae 14-4 after 18 to 24 hrs by two-fold serial dilution method; method in brief: as §2
Escherichia coli [6] = assay: Antibacterial activity against Escherichia coli 14-1 after 18 to 24 hrs by two-fold serial dilution method; method in brief: as §2
Pseudomonas aeruginosa [7] = assay: Antibacterial activity against Pseudomonas aeruginosa 14-16 after 18 to 24 hrs by two-fold serial dilution method; method in brief: as §2
Klebsiella pneumoniae [8] = assay: Antibacterial activity against extended-spectrum beta-lactamase producing Klebsiella pneumoniae 14-18 after 18 to 24 hrs by two-fold serial dilution method; method in brief: as §2
Pseudomonas aeruginosa [9] = assay: Antibacterial activity against Pseudomonas aeruginosa ATCC 27853 after 18 to 24 hrs by two-fold serial dilution method; method in brief: as §2
Klebsiella pneumoniae [10] = assay: Antibacterial activity against Klebsiella pneumoniae 14-3 after 18 to 24 hrs by two-fold serial dilution method; method in brief: as §2
Staphylococcus aureus [11] = assay: Antibacterial activity against Staphylococcus aureus CMCC 26003 after 18 to 24 hrs by two-fold serial dilution method; method in brief: as §2
Pseudomonas aeruginosa [12] = assay: Antibacterial activity against Pseudomonas aeruginosa 14-14 after 18 to 24 hrs by two-fold serial dilution method; method in brief: as §2
Klebsiella pneumoniae [13] = assay: Antibacterial activity against Klebsiella pneumoniae 14-1 after 18 to 24 hrs by two-fold serial dilution method; method in brief: as §2
[14] = system: Staphylococcus epidermidis; assay: Antibacterial activity against methicillin-resistant Staphylococcus epidermidis 14-37 after 18 to 24 hrs by two-fold serial dilution method; method in brief: as §1
Streptococcus pneumoniae = assay: Antibacterial activity against methicillin-resistant Streptococcus pneumoniae ATCC 19615 after 18 to 24 hrs by two-fold serial dilution method; method in brief: as §1
Staphylococcus aureus [15] = assay: Antibacterial activity against methicillin-resistant Staphylococcus aureus 14-4 after 18 to 24 hrs by two-fold serial dilution method; method in brief: as §1
[16] = system: Staphylococcus epidermidis; assay: Antibacterial activity against methicillin-resistant Staphylococcus epidermidis 14-22 after 18 to 24 hrs by two-fold serial dilution method; method in brief: as §1
Escherichia coli [17] = assay: Antibacterial activity against extended-spectrum beta-lactamase producing Escherichia coli 14-1 after 18 to 24 hrs by two-fold serial dilution method; method in brief: as §2
Enterococcus faecium [18] = assay: Antibacterial activity against Enterococcus faecium 14-2 after 18 to 24 hrs by two-fold serial dilution method; method in brief: as §2
Staphylococcus aureus [19] = assay: Antibacterial activity against methicillin-sensitive Staphylococcus aureus 14-1 after 18 to 24 hrs by two-fold serial dilution method; method in brief: as §2
Pseudomonas aeruginosa [20] = assay: Antibacterial activity against Pseudomonas aeruginosa 14-9 after 18 to 24 hrs by two-fold serial dilution method; method in brief: as §2
[21] = system: Staphylococcus epidermidis; assay: Antibacterial activity against methicillin-resistant Staphylococcus epidermidis 14-39 after 18 to 24 hrs by two-fold serial dilution method; method in brief: as §1
Pseudomonas aeruginosa [22] = assay: Antibacterial activity against Pseudomonas aeruginosa 14-15 after 18 to 24 hrs by two-fold serial dilution method; method in brief: as §2
[23] = system: Staphylococcus epidermidis; assay: Antibacterial activity against methicillin-sensitive Staphylococcus epidermidis 14-2 after 18 to 24 hrs by two-fold serial dilution method; method in brief: as §2
Klebsiella pneumoniae [24] = assay: Antibacterial activity against extended-spectrum beta-lactamase producing Klebsiella pneumoniae 14-19 after 18 to 24 hrs by two-fold serial dilution method; method in brief: as §2
Enterococcus faecium [25] = assay: Antibacterial activity against Enterococcus faecium 14-5 after 18 to 24 hrs by two-fold serial dilution method; method in brief: as §2
Enterococcus faecalis [26] = assay: Antibacterial activity against Enterococcus faecalis 14-2 after 18 to 24 hrs by two-fold serial dilution method; method in brief: as §2
Klebsiella pneumoniae [27] = assay: Antibacterial activity against extended-spectrum beta-lactamase producing Klebsiella pneumoniae 14-17 after 18 to 24 hrs by two-fold serial dilution method; method in brief: as §2
Escherichia coli [28] = assay: Antibacterial activity against Escherichia coli ATCC 25922 after 18 to 24 hrs by two-fold serial dilution method; method in brief: as §2
[29] = system: Mycobacterium tuberculosis; assay: Antimycobacterial activity against Mycobacterium tuberculosis H37Rv ATCC 27294 incubated for 7 days by microplate Alamar Blue assay; conditions: H37Rv ATCC 27294, 168 h
Method in brief: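 Fluorescence read-out. MIC is the lowest concentration that reduces fluorescence by at least 90% relative to the mean of replicate bacterium-only controls. Isoniazid and rifampicin were included as reference drugs.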

Escherichia coli [30] = assay: Antibacterial activity against extended-spectrum beta-lactamase producing Escherichia coli 14-2 after 18 to 24 hrs by two-fold serial dilution method; method in brief: as §2
Klebsiella pneumoniae [31] = assay: Antibacterial activity against Klebsiella pneumoniae 14-2 after 18 to 24 hrs by two-fold serial dilution method; method in brief: as §2
Staphylococcus aureus [32] = assay: Antibacterial activity against methicillin-sensitive Staphylococcus aureus 14-4 after 18 to 24 hrs by two-fold serial dilution method; method in brief: as §2
Enterococcus faecalis [33] = assay: Antibacterial activity against Enterococcus faecalis 14-1 after 18 to 24 hrs by two-fold serial dilution method; method in brief: as §2
Enterococcus faecium [34] = assay: Antibacterial activity against Enterococcus faecium 14-6 after 18 to 24 hrs by two-fold serial dilution method; method in brief: as §2

SMILES | MIC (Staphylococcus aureus [1]) [µg/mL] | MIC [2] [µg/mL] | MIC (Staphylococcus aureus [3]) [µg/mL] | MIC (Escherichia coli [4]) [µg/mL] | MIC (Klebsiella pneumoniae [5]) [µg/mL] | MIC (Escherichia coli [6]) [µg/mL] | MIC (Pseudomonas aeruginosa [7]) [µg/mL] | MIC (Klebsiella pneumoniae [8]) [µg/mL] | MIC (Pseudomonas aeruginosa [9]) [µg/mL] | MIC (Klebsiella pneumoniae [10]) [µg/mL] | MIC (Staphylococcus aureus [11]) [µg/mL] | MIC (Pseudomonas aeruginosa [12]) [µg/mL] | MIC (Klebsiella pneumoniae [13]) [µg/mL] | MIC [14] [µg/mL] | MIC (Streptococcus pneumoniae) [µg/mL] | MIC (Staphylococcus aureus [15]) [µg/mL] | MIC [16] [µg/mL] | MIC (Escherichia coli [17]) [µg/mL] | MIC (Enterococcus faecium [18]) [µg/mL] | MIC (Staphylococcus aureus [19]) [µg/mL] | other results
CO/N=C1/CN(c2nc3c(cc2F)c(=O)c(C(=O)O)cn3[C@@H]2C[C@@H]2F)CC1(C)CNC1CC1 (stereo not given in full) | 2 (≈ 4.33 µM) | 4 (≈ 8.67 µM) | 1 (≈ 2.17 µM) | > 128 | > 128 | > 128 | 32 (≈ 69.3 µM) | 64 (≈ 139 µM) | 16 (≈ 34.7 µM) | 128 (≈ 277 µM) | < 0.008 | 64 (≈ 139 µM) | 32 (≈ 69.3 µM) | 2 (≈ 4.33 µM) | 0.5 (≈ 1.08 µM) | 4 (≈ 8.67 µM) | 4 (≈ 8.67 µM) | 16 (≈ 34.7 µM) | 4 (≈ 8.67 µM) | 1 (≈ 2.17 µM) | MIC (Pseudomonas aeruginosa [20]): 16 µg/mL (≈ 34.7 µM); MIC [21]: 4 µg/mL (≈ 8.67 µM); MIC (Pseudomonas aeruginosa [22]): 64 µg/mL (≈ 139 µM); MIC [23]: 16 µg/mL (≈ 34.7 µM); MIC (Klebsiella pneumoniae [24]): 32 µg/mL (≈ 69.3 µM); MIC (Enterococcus faecium [25]): 4 µg/mL (≈ 8.67 µM); MIC (Enterococcus faecalis [26]): 1 µg/mL (≈ 2.17 µM); MIC (Klebsiella pneumoniae [27]): 64 µg/mL (≈ 139 µM); MIC (Escherichia coli [28]): 1 µg/mL (≈ 2.17 µM); MIC90 [29]: 0.45 µg/mL (≈ 0.975 µM); MIC (Escherichia coli [30]): > 128 µg/mL; MIC (Klebsiella pneumoniae [31]): 64 µg/mL (≈ 139 µM); MIC (Staphylococcus aureus [32]): 2 µg/mL (≈ 4.33 µM); MIC (Enterococcus faecalis [33]): 16 µg/mL (≈ 34.7 µM); MIC (Enterococcus faecium [34]): 2 µg/mL (≈ 4.33 µM)
CCO/N=C1/CN(c2nc3c(cc2F)c(=O)c(C(=O)O)cn3[C@@H]2C[C@@H]2F)CC1CNC1CC1 (stereo not given in full) | 8 (≈ 17.3 µM) | 16 (≈ 34.7 µM) | 4 (≈ 8.67 µM) | > 128 | 128 (≈ 277 µM) | 128 (≈ 277 µM) | 32 (≈ 69.3 µM) | 32 (≈ 69.3 µM) | 16 (≈ 34.7 µM) | 128 (≈ 277 µM) | < 0.008 | 32 (≈ 69.3 µM) | 32 (≈ 69.3 µM) | 16 (≈ 34.7 µM) | 1 (≈ 2.17 µM) | 16 (≈ 34.7 µM) | 8 (≈ 17.3 µM) | 16 (≈ 34.7 µM) | 4 (≈ 8.67 µM) | 4 (≈ 8.67 µM) | MIC (Pseudomonas aeruginosa [20]): 8 µg/mL (≈ 17.3 µM); MIC [21]: 32 µg/mL (≈ 69.3 µM); MIC (Pseudomonas aeruginosa [22]): 32 µg/mL (≈ 69.3 µM); MIC [23]: 64 µg/mL (≈ 139 µM); MIC (Klebsiella pneumoniae [24]): 64 µg/mL (≈ 139 µM); MIC (Enterococcus faecium [25]): 16 µg/mL (≈ 34.7 µM); MIC (Enterococcus faecalis [26]): 0.125 µg/mL (≈ 0.271 µM); MIC (Klebsiella pneumoniae [27]): 32 µg/mL (≈ 69.3 µM); MIC (Escherichia coli [28]): 0.03 µg/mL (≈ 0.065 µM); MIC90 [29]: 0.72 µg/mL (≈ 1.56 µM); MIC (Escherichia coli [30]): 128 µg/mL (≈ 277 µM); MIC (Klebsiella pneumoniae [31]): 32 µg/mL (≈ 69.3 µM); MIC (Staphylococcus aureus [32]): 8 µg/mL (≈ 17.3 µM); MIC (Enterococcus faecalis [33]): 32 µg/mL (≈ 69.3 µM); MIC (Enterococcus faecium [34]): 32 µg/mL (≈ 69.3 µM)
